ChEMBL document CHEMBL1127576, “Inhibition of human immunodeficiency virus type 1 replication by phosphonoformate- and phosphonoacetate-2',3'-dideoxy-3'-thiacytidine conjugates” (J Med Chem, 1994)

Tests used:
MT4 [1] = test: (§1) Concentration required to inhibit syntica formation by 50% in HIV-1 infected MT-4 cells; type: functional, cell-based; conditions: Homo sapiens
Procedure, shortened: (§2)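 MT-4 cells (3 × 10⁵) infected with diluted HIV-1 for 1 h at 37 °C, washed three times, then cultured with inhibitor. Syncytia were counted by inverted light microscopy 5 days post-infection. IC50 was the concentration giving 50% inhibition of syncytia formation without cell toxicity.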

[2] = Therapeutic index was measured as concentration required to cause 50% death of uninfected MT-4- cells to IC50 concentration required to inhibit syncytia formation by 50% in HIV-1 infected MT-4 cells; type: cell-based, MT4; conditions: human, uninfected MT-4 cells and HIV-1 infected MT-4 cells; read-out: TI
Procedure, shortened: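 Ratio of ID50 to IC50. ID50: uninfected MT-4 cells (2 × 10⁵), three replicate cultures, with graded analogue concentrations; viability by trypan blue exclusion 6 days after drug addition; ID50 is the concentration killing 50% of cells. IC50: 50% inhibition of syncytia in HIV-1-infected MT-4 cells (1 h infection, 37 °C), scored microscopically at day 5.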

MT4 [3] = test: as §1; type: ADME, cell-based; conditions: Homo sapiens; procedure, shortened: as §2

For `Nc1ccn(C2CSC(COP(=O)(O)C(=O)O)O2)c(=O)n1` (stereo unspecified), which IC50 (MT4 [1]) is on record?
Its IC50 is 100000 nM.

What about the selectivity ratio [2] of the same compound?
Its selectivity ratio is 10.

For `Nc1ccn(C2CSC(COC(=O)CP(=O)(O)O)O2)c(=O)n1` (stereo unspecified), which IC50 (MT4 [1]) is on record?
The IC50 was 1000 nM.

And the selectivity ratio [2]?
Its selectivity ratio is 300.

Which IC50 (MT4 [1]) does the source give for `Nc1ccn([C@@H]2CS[C@H](CO)O2)c(=O)n1` [LAMIVUDINE] here?
The IC50 was 100 nM.

What about the selectivity ratio [2] of the same compound?
The selectivity ratio was 1000.

Which results are given for `CCOP(=O)(CC(=O)Nc1ccn(C2CSC(CO)O2)c(=O)n1)OCC` (stereo unspecified)?
IC50 (MT4 [1]): 5000 nM; selectivity ratio [2]: 100

With `O=C(CP(=O)(O)O)Nc1ccn(C2CSC(CO)O2)c(=O)n1` (stereo unspecified) as the compound, how does the selectivity ratio [2] read?
The selectivity ratio was 10.

What about the IC50 (MT4 [3]) of the same compound?
The IC50 was 100000 nM.

With `CCOP(=O)(CC(=O)OCC1OC(n2ccc(N)nc2=O)CS1)OCC` (stereo unspecified) as the compound, how does the IC50 (MT4 [1]) read?
The IC50 was 10000 nM.

What about the selectivity ratio [2] of the same compound?
Its selectivity ratio is 50.

With `CCOP(=O)(OCC)C(=O)OCC1OC(n2ccc(NC(C)=O)nc2=O)CS1` (stereo unspecified) as the compound, how does the IC50 (MT4 [1]) read?
The IC50 was 300 nM.

What about the selectivity ratio [2] of the same compound?
Its selectivity ratio is 350.

Which IC50 (MT4 [1]) does the source give for `CC(=O)Nc1ccn(C2CSC(COC(=O)P(=O)(O)O)O2)c(=O)n1` (stereo unspecified) here?
The IC50 was 200 nM.

What about the selectivity ratio [2] of the same compound?
The selectivity ratio was 500.
